# An excerpt weighted towards active compounds, which were near 11% of everything screened.
# G6PDH CS: inhibits Leuconostoc G6PDH, flagging false hits in G6PDH-based assays; Purified L. mesenteroides G6PDH, diaphorase/resazurin coupled fluorescence, 45 min; inhibition, % at 5 µM; hit rate 0.12% among 200,000; AID 1020
# WT yeast gro inh: growth inhibition of WT yeast, mitochondrial fusion screen. mitochondrial fusion phenotypic screen, WT strain. inhibition, % at 10 µM. hit rate 2.1% among 190,000; in the data active means inhibition above about 58%; tested in S. cerevisiae
# Lmaj promast: reduces viability of Leishmania major promastigotes; AID 1063; resazurin fluorescence viability; inhibition, % at 10 µM; hit rate 9% among 200,000;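 further: promastigotes grown with compound for 44 hours at 28 °C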
# Diaphorase act: activates diaphorase or chemically reduces, flagging diaphorase assay artifacts | Diaphorase/resazurin coupled assay, resorufin fluorescence, 16 min; active compounds read high; 1 = vehicle wells, 0 = NADH-free wells | activation factor at 20 µM | hit rate 0.005% among 190,000;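 active means diaphorase activity raised at least twofold by the compound at 20 µM; inactive means activation factor below 2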
#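 Assay system: Purified diaphorase enzyme from Clostridium kluyveri | Amount: Enzyme 0.07 U/mL final | Dosing: Compound 20 µM once, DMSO 1% | Timing: 16 min reaction at room temperature | Detection: Fluorescence, excitation 544 nm and emission 590 nm | Evaluation: Higher resorufin formation from activation or reduction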
# Diaph inh CS: diaphorase inhibition or chemical oxidation counter-screen; diaphorase resazurin-to-resorufin fluorescence, NADH, 16 min; bacterial (C. kluyveri) enzyme, not human; inhibition, % at 20 µM; hit rate 0.69% among 190,000; AID 1217;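 active means primary screen inhibition at 20 µM above a set limit, cut at about 50% in these data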
#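 Test system: bacterial diaphorase enzyme (C. kluyveri); Quantity: 0.14 U/mL diaphorase, enzyme working solution; Times: reaction incubation of 16 min at room temperature; Measured by: fluorescence of resorufin formed from resazurin, Ex 544/Em 590 nm; Benchmarks: positive control minus NADH, DMSO neutral control.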
# A number is an active result; . = inactive; / = no result given. Unless noted, no stated cut-off is given here; in the data, active means inhibition above about 50%; inactive means the rest.
SMILES,G6PDH CS,WT yeast gro inh,Lmaj promast,Diaphorase act,Diaph inh CS
Cc1nnc(NC(=O)c2ccc(S(=O)(=O)N3CCc4ccccc4C3)cc2)o1,.,.,.,.,.
CC(C(=O)Nc1ccc([N+](=O)[O-])cc1)N1CCN(C/C=C/c2ccccc2)CC1 (centres undefined),.,.,81.9,.,.
S=C(c1ccc(-c2cc(Cl)ccc2Cl)o1)N1CCCCC1,.,.,54,.,.
Cc1ccc(S(=O)(=O)N(Cc2ccccc2)c2ccccc2C(=O)NCc2cccnc2)cc1,.,.,64,.,.
CCN1/C(=C/C=C/C=C/c2sc3ccccc3[n+]2CC)Sc2ccccc21,.,.,100.4,.,.
COC(=O)c1c(C)[nH]c(C)c1-c1ccc(C)cc1,.,.,94,.,.
CCOc1ccc(/C=N/Nc2cc(=O)n(C)c(=O)n2C)cc1,.,.,71,.,.
CCOC(=O)C1=NNC2(c3ccc(C)cc3)C(=O)N(c3ccc(Cl)cc3)C(=O)C12 (centres undefined),.,.,.,.,.
Cc1cccc(N2CCN(C(=S)c3ccc(-c4ccccc4[N+](=O)[O-])o3)CC2)c1,.,.,.,.,.
COc1ccccc1N(CC(O)CN(c1ccccc1)S(C)(=O)=O)S(=O)(=O)c1ccccc1 (centres undefined),.,.,.,.,.
COC(CNC(=O)C1CCCN(S(=O)(=O)c2c(C)noc2/C=C/c2cccs2)C1)OC (centres undefined),.,.,.,.,.
O=C(O)CC(NC(=O)c1ccccc1NC(=O)c1ccccc1)C(=O)O (centres undefined),.,.,.,.,.
COc1ccc(Cl)cc1NC(=S)N(Cc1cccnc1)Cc1ccco1,.,.,.,.,.
Cc1cc2cc(C(c3nnnn3C3CCCC3)N(Cc3cccnc3)Cc3ccco3)c(=O)[nH]c2cc1C (centres undefined),.,.,.,.,.
CCCC(=O)N1N=C(c2ccccc2)CC1c1cn(C)c2ccccc12 (centres undefined),.,.,.,.,.
c1ccc2c(c1)nc(CN1CCOCC1)n1c3ccccc3nc21,.,81,.,.,.
CCOC(=O)c1sc2nc(C)nc(SCC(=O)NC3CCS(=O)(=O)C3)c2c1C (centres undefined),.,.,.,.,.
Cc1ccc(NC(=O)CSc2nnc3n2CCCCC3)cc1,.,.,.,.,.
Cc1[nH]c2ccccc2c1C(=O)COC(=O)c1c(-c2ccccc2Cl)noc1C,.,87,.,.,.
CCOC(=O)CSC1=C(C#N)C(c2ccc(C)cc2)C(C(=O)OC)C(=O)N1 (centres undefined),.,.,.,.,.
COc1ccc(-c2[nH]ncc2-c2cnn(-c3ccccc3)c2)c(O)c1,.,.,.,.,.
C=CCOc1ccccc1CN1CCSCC1,.,.,98.2,.,.
CCC12CN(S(=O)(=O)c3ccc(C)cc3)CC(CC)(CN(S(=O)(=O)c3ccc(C)cc3)C1)C2=O,.,.,.,.,.
CCN(CC)CCCNC(=O)C1c2ccccc2C(=O)N(CCOC)C1c1ccc(F)cc1 (centres undefined),.,.,.,.,.
Cc1cc(N/N=C2/CCCc3ccccc32)nc2ccccc12,.,.,90,.,.
SMILES,G6PDH CS,WT yeast gro inh,Lmaj promast,Diaphorase act,Diaph inh CS
CN(C)CCCN(Cc1ccccc1)C(=S)NCc1ccccc1,.,.,86,.,.
CCOC(=O)c1cnc2c(N=Nc3ccccc3)c(N)nn2c1N,.,.,68,.,.
CCCCS(=O)(=O)Nc1ccc(C)cn1,.,.,.,.,.
S=C(Nc1cccc(Cl)c1)Nc1cccc2cnccc12,.,70,.,.,.
COc1ccccc1NC(=S)N(Cc1ccc(C)cc1)Cc1ccccn1,.,.,91,.,.
O=c1c2[nH]c3ccccc3c2ncn1C1CCCCC1,.,.,.,.,.
CSc1ccc(/C=C/C(=O)c2ccc(NC(=O)Cc3ccccc3)cc2)cc1,.,.,91,.,.
COc1cc(NS(=O)(=O)c2ccc(Br)s2)cc(OC)c1,.,.,.,.,.
CCOc1ccc(/C=C/[N+](=O)[O-])c2ccccc12,.,.,100,.,.
c1ccc2c(NCC3CCCO3)nc(N3CCCCC3)nc2c1 (centres undefined),.,.,67,/,/
